{"source": "paper PMC6130848", "about": "(Circulation. Cardiovascular imaging, 2018)", "key": {"tropoelastin": {"target": "T1, tropoelastin (Homo sapiens, UniProt P15502)", "T1 sequence (P15502 27-786)": "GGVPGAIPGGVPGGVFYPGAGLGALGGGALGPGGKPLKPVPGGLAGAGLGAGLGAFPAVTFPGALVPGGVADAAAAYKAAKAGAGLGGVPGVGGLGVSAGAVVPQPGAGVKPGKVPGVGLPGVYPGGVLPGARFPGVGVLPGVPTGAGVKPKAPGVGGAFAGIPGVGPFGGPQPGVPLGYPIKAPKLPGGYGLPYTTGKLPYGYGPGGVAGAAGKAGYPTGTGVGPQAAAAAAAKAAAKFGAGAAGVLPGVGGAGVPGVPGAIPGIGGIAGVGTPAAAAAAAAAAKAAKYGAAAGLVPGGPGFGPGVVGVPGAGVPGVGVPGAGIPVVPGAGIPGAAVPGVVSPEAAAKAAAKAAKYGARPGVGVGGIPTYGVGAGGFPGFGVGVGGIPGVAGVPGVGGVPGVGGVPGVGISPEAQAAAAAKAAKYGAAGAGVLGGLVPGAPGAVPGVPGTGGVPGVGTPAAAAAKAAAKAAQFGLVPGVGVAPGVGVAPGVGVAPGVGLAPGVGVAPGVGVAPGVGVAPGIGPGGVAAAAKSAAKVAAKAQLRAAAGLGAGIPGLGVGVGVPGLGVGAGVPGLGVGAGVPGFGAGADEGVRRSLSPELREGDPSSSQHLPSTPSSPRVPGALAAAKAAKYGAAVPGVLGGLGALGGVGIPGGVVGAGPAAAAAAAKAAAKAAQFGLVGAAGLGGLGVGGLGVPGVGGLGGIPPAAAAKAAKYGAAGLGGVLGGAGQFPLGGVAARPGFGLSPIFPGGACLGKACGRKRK", "format": "binding"}, "[1]": {"test_system": "tropoelastin, mature elastin, collagen I, fibronectin, human serum albumin", "format": "binding", "conditions": "Eu-labelled probes, in vitro"}, "[2]": {"conditions": "20MHz, 37°C; cited from earlier work"}, "[3]": {"format": "in vivo", "conditions": "biodistribution of ^64Cu-labeled probes"}, "[4]": {"test_system": "vessel wall tropoelastin of ApoE^-/- mice", "conditions": "2016 h"}, "[5]": {"test_system": "vessel wall tropoelastin of ApoE^-/- mice", "conditions": "feed or water, 40 mg/kg, 2016 h"}, "diseased vessel sections": {"test_system": "diseased vessel sections", "parameters": "species or system mouse", "conditions": "200nM, 24h, 4°C", "procedure,_shortened": "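Vessel sections incubated with rhodamine-labelled tropoelastin-binding peptide (200nM solution) for 24h at 4°C, then counterstained for nuclei with Hoechst (1:3000, 15 min, room temperature). Kept shielded from light throughout and mounted in Mowiol medium containing 2.5% DABCO. Read-out by fluorescent microscopy.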"}, "[6]": {"conditions": "tissue and species not stated; cited from earlier work"}}, "note": "Residues, ends and D or L forms follow the SMILES beside them. No end group written: not given here. *: point of attachment. DOTA = O=C(O)CN1CCN(CC(=O)O)CCN(CC(=O)*)CCN(CC(=O)O)CC1"}
{"compound": "CC(C)C[C@H](NC(=O)[C@@H]1CCCN1C(=O)[C@H](CO)NC(=O)[C@H](C)NC(=O)[C@H](CCC(=O)O)NC(=O)[C@H](CC(=O)O)NC(=O)[C@H](CCC(N)=O)NC(=O)[C@H](C)NC(=O)[C@H](CO)NC(=O)[C@@H]1CCCN1C(=O)[C@H](CO)NC(=O)CNC(=O)[C@@H](NC(=O)[C@@H](NC(=O)CN1CCN(CC(=O)O)CCN(CC(=O)O)CCN(CC(=O)O)CC1)C(C)C)C(C)C)C(=O)N[C@@H](CO)C(=O)O", "note": "[(Eu-DOTA)-VVGS] ({DOTA}-VVGSPSAQDEASPLS-OH)", "values": [{"measurement": "binding to tropoelastin", "setting": "tropoelastin", "value": "64±7", "unit": "%"}, {"measurement": "selectivity towards tropoelastin compared with collagen I, fibronectin and HSA", "setting": "[1]", "value": "high selectivity"}]}
{"compound": "O=C([O-])CN(CCN(CC(=O)[O-])CC(=O)O)CCN(CC(=O)[O-])CC(=O)O.[Gd+3]", "note": "[Gd-DTPA]", "values": [{"measurement": "relaxivity r1", "setting": "[2]", "value": 4.02, "unit": "mM⁻¹ s⁻¹"}]}
{"compound": "CC(C)[C@H](NC(=O)[C@H](Cc1c[nH]cn1)NC(=O)[C@H](CC(=O)O)NC(=O)[C@@H]1CCCN1C(=O)[C@H](Cc1ccc(O)cc1)NC(=O)[C@@H](N)CCCCNC(=O)CN1CCN(CC(=O)O)CCN(CC(=O)O)CCN(CC(=O)O)CC1)C(=O)N[C@@H](CCC(N)=O)C(=O)N[C@@H](Cc1ccc(O)cc1)C(=O)N[C@H](C(=O)N[C@@H](Cc1c[nH]cn1)C(=O)N[C@@H](Cc1ccc(O)cc1)C(=O)O)[C@@H](C)O", "note": "[K(Eu-DOTA)-YPDH] (H-K(DOTA)YPDHVQYTHY-OH)", "values": [{"measurement": "binding to tropoelastin", "setting": "tropoelastin", "value": "84± 4", "unit": "%"}, {"measurement": "selectivity towards tropoelastin compared with collagen I, fibronectin and HSA", "setting": "[1]", "value": "high selectivity"}]}
{"compound": "CC(C)[C@H](NC(=O)[C@H](Cc1c[nH]cn1)NC(=O)[C@H](CC(=O)O)NC(=O)[C@@H]1CCCN1C(=O)[C@H](Cc1ccc(O)cc1)NC(=O)[C@@H](N)CCCCNC(=O)CN1CCN(CC(=O)O)CCN(CC(=O)O)CCN(CC(=O)O)CC1)C(=O)N[C@@H](CCC(N)=O)C(=O)N[C@@H](Cc1ccc(O)cc1)C(=O)N[C@H](C(=O)N[C@@H](Cc1c[nH]cn1)C(=O)N[C@@H](Cc1ccc(O)cc1)C(=O)O)[C@@H](C)O", "note": "[K(^64Cu-DOTA)-YPDH, metal not drawn] (H-K(DOTA)YPDHVQYTHY-OH)", "values": [{"measurement": "liver uptake", "setting": "[3]", "value": "some liver uptake"}]}
{"compound": "CC[C@H](C)C(=O)O[C@H]1C[C@H](O)C=C2C=C[C@H](C)[C@H](CC[C@@H](O)C[C@@H](O)CC(=O)O)[C@H]21", "note": "[statin, pravastatin]", "values": [{"measurement": "vessel wall tropoelastin concentration (western blotting)", "setting": "[4]", "value": "1.17±0.09", "unit": "mg/gr tissue"}, {"measurement": "% tropoelastin (immunopositive area/vessel wall area)", "setting": "[5]", "value": "11.41±0.35", "unit": "%"}]}
{"compound": "VVGSPSAQDEASPLS", "values": [{"measurement": "fluorescent signal in tropoelastin-rich areas of diseased vessels", "setting": "diseased vessel sections", "value": "fluorescent signal"}]}
{"compound": "{DOTA}-VVGSPSAQDEASPLS [(^64Cu –DOTA)-VVGS]", "values": [{"measurement": "uptake", "setting": "[6]", "value": 7.2, "unit": "%ID/g"}]}
